ChEMBL document CHEMBL5724801, “EUbOPEN Chemogenomics Library - Multiplex” (2024)
“And” between values parts separate entries of the source, which are not always exact repeats. Equal values may be shown once.

System: HEK-293T
Assay: Multiplex assay against HEK293T
Assay type: toxicity, cell-based
Details: human
Outline: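 Cells were classed with CellPathfinder machine-learning gating, first as Hoechst high-intensity objects or normal cells, then (normal cells) as healthy, pyknosed or fragmented nuclei, and finally (pyknosed cells) as mitotic or apoptotic. Staining of live cells at seeding used Hoechst33342, BioTracker Green Microtubule Cytoskeleton Dye, MitoTracker Red and Annexin V Alexa Fluor 680, with imaging on a CQ1 microscope at 37°C and 5% CO2 after compound addition. Tubulin, mitochondrial-mass and membrane-permeability phenotypes are per cents of healthy-nucleus cells.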

[1] = 12 h, 1 µM, compound concentration 1 uM
[2] = 12 h, 10 µM, compound concentration 10 uM
[3] = 24 h, 1 µM, compound concentration 1 uM
[4] = 24 h, 10 µM, compound concentration 10 uM
[5] = 48 h, 1 µM, compound concentration 1 uM
[6] = 48 h, 10 µM, compound concentration 10 uM

COc1ccc2[nH]c(I)c(CCNC(C)=O)c2c1 [IODOMELATONIN]
Population Apoptotic (%) [1]: 42% and 59%
Population Fragmented Nuclei (%) [1]: 4% and 5%
Population Healthy Nuclei (%) [1]: 80% and 84%
Population Hoechst High Intensity Objects (%) [1]: 5% and 7%
Population Membrane Permeable-Phenotype (%) [1]: 1% and 0%
Population Mitochondria Different-Phenotype (%) [1]: 43% and 64%
Population Mitotic Cells (%) [1]: 57% and 40%
Population Normal (%) [1]: 94% and 92%
Population Pyknosed Nuclei (%) [1]: 14% and 10%
Population Tubulin-Different-Phenotype (%) [1]: 35% and 32%
Total Cell Count [1]: 388 and 400
Population Apoptotic (%) [2]: 38% and 46%
Population Fragmented Nuclei (%) [2]: 11% and 8%
Population Healthy Nuclei (%) [2]: 77%
Population Hoechst High Intensity Objects (%) [2]: 8% and 12%
Population Membrane Permeable-Phenotype (%) [2]: 0%
Population Mitochondria Different-Phenotype (%) [2]: 52% and 62%
Population Mitotic Cells (%) [2]: 61% and 53%
Population Normal (%) [2]: 91% and 87%
Population Pyknosed Nuclei (%) [2]: 10% and 14%
Population Tubulin-Different-Phenotype (%) [2]: 29% and 25%
Total Cell Count [2]: 445 and 316
Population Apoptotic (%) [3]: 38% and 44%
Population Fragmented Nuclei (%) [3]: 8% and 9%
Population Healthy Nuclei (%) [3]: 80% and 78%
Population Hoechst High Intensity Objects (%) [3]: 3% and 8%
Population Membrane Permeable-Phenotype (%) [3]: 1% and 0%
Population Mitochondria Different-Phenotype (%) [3]: 24% and 37%
Population Mitotic Cells (%) [3]: 61% and 55%
Population Normal (%) [3]: 96% and 91%
Population Pyknosed Nuclei (%) [3]: 11%
Population Tubulin-Different-Phenotype (%) [3]: 23% and 14%
Total Cell Count [3]: 511 and 497
Population Apoptotic (%) [4]: 32% and 40%
Population Fragmented Nuclei (%) [4]: 11% and 5%
Population Healthy Nuclei (%) [4]: 77% and 81%
Population Hoechst High Intensity Objects (%) [4]: 5% and 9%
Population Membrane Permeable-Phenotype (%) [4]: 1% and 0%
Population Mitochondria Different-Phenotype (%) [4]: 31% and 48%
Population Mitotic Cells (%) [4]: 67% and 59%
Population Normal (%) [4]: 94% and 90%
Population Pyknosed Nuclei (%) [4]: 10% and 12%
Population Tubulin-Different-Phenotype (%) [4]: 25% and 21%
Total Cell Count [4]: 568 and 360
Population Apoptotic (%) [5]: 26% and 31%
Population Fragmented Nuclei (%) [5]: 12%
Population Healthy Nuclei (%) [5]: 79%
Population Hoechst High Intensity Objects (%) [5]: 4% and 5%
Population Membrane Permeable-Phenotype (%) [5]: 1%
Population Mitochondria Different-Phenotype (%) [5]: 19% and 22%
Population Mitotic Cells (%) [5]: 73% and 68%
Population Normal (%) [5]: 95% and 94%
Population Pyknosed Nuclei (%) [5]: 7% and 8%
Population Tubulin-Different-Phenotype (%) [5]: 16% and 14%
Total Cell Count [5]: 770 and 622
Population Apoptotic (%) [6]: 23% and 25%
Population Fragmented Nuclei (%) [6]: 16% and 15%
Population Healthy Nuclei (%) [6]: 77% and 75%
Population Hoechst High Intensity Objects (%) [6]: 1% and 2%
Population Membrane Permeable-Phenotype (%) [6]: 1% and 0%
Population Mitochondria Different-Phenotype (%) [6]: 16% and 24%
Population Mitotic Cells (%) [6]: 76% and 74%
Population Normal (%) [6]: 98% and 97%
Population Pyknosed Nuclei (%) [6]: 5% and 9%
Population Tubulin-Different-Phenotype (%) [6]: 11% and 16%
Total Cell Count [6]: 860 and 613

c1cc(OCCCN2CCCCC2)ccc1CN1CCCCC1 [JNJ-5207852]
Population Apoptotic (%) [1]: 36% and 47%
Population Fragmented Nuclei (%) [1]: 6% and 10%
Population Healthy Nuclei (%) [1]: 84% and 75%
Population Hoechst High Intensity Objects (%) [1]: 5%
Population Membrane Permeable-Phenotype (%) [1]: 0%
Population Mitochondria Different-Phenotype (%) [1]: 36% and 53%
Population Mitotic Cells (%) [1]: 63% and 52%
Population Normal (%) [1]: 94%
Population Pyknosed Nuclei (%) [1]: 8% and 13%
Population Tubulin-Different-Phenotype (%) [1]: 21% and 17%
Total Cell Count [1]: 577 and 310
Population Apoptotic (%) [2]: 40% and 66%
Population Fragmented Nuclei (%) [2]: 7%
Population Healthy Nuclei (%) [2]: 75% and 67%
Population Hoechst High Intensity Objects (%) [2]: 7% and 11%
Population Membrane Permeable-Phenotype (%) [2]: 0% and 1%
Population Mitochondria Different-Phenotype (%) [2]: 63% and 69%
Population Mitotic Cells (%) [2]: 59% and 33%
Population Normal (%) [2]: 92% and 88%
Population Pyknosed Nuclei (%) [2]: 17% and 24%
Population Tubulin-Different-Phenotype (%) [2]: 52% and 41%
Total Cell Count [2]: 328 and 259
Population Apoptotic (%) [3]: 25% and 41%
Population Fragmented Nuclei (%) [3]: 6% and 11%
Population Healthy Nuclei (%) [3]: 82% and 79%
Population Hoechst High Intensity Objects (%) [3]: 5% and 3%
Population Membrane Permeable-Phenotype (%) [3]: 1% and 0%
Population Mitochondria Different-Phenotype (%) [3]: 20% and 30%
Population Mitotic Cells (%) [3]: 74% and 58%
Population Normal (%) [3]: 94% and 96%
Population Pyknosed Nuclei (%) [3]: 11% and 9%
Population Tubulin-Different-Phenotype (%) [3]: 15% and 12%
Total Cell Count [3]: 710 and 447
Population Apoptotic (%) [4]: 47% and 65%
Population Fragmented Nuclei (%) [4]: 9% and 8%
Population Healthy Nuclei (%) [4]: 77% and 79%
Population Hoechst High Intensity Objects (%) [4]: 6% and 5%
Population Membrane Permeable-Phenotype (%) [4]: 1% and 2%
Population Mitochondria Different-Phenotype (%) [4]: 47% and 50%
Population Mitotic Cells (%) [4]: 52% and 34%
Population Normal (%) [4]: 93% and 94%
Population Pyknosed Nuclei (%) [4]: 13% and 11%
Population Tubulin-Different-Phenotype (%) [4]: 44% and 35%
Total Cell Count [4]: 414 and 322
Population Apoptotic (%) [5]: 17% and 23%
Population Fragmented Nuclei (%) [5]: 14% and 11%
Population Healthy Nuclei (%) [5]: 80% and 83%
Population Hoechst High Intensity Objects (%) [5]: 2% and 1%
Population Membrane Permeable-Phenotype (%) [5]: 1%
Population Mitochondria Different-Phenotype (%) [5]: 12% and 17%
Population Mitotic Cells (%) [5]: 82% and 76%
Population Normal (%) [5]: 97% and 98%
Population Pyknosed Nuclei (%) [5]: 5% and 4%
Population Tubulin-Different-Phenotype (%) [5]: 11% and 9%
Total Cell Count [5]: 1128 and 746
Population Apoptotic (%) [6]: 34% and 52%
Population Fragmented Nuclei (%) [6]: 13%
Population Healthy Nuclei (%) [6]: 77% and 75%
Population Hoechst High Intensity Objects (%) [6]: 8% and 9%
Population Membrane Permeable-Phenotype (%) [6]: 1%
Population Mitochondria Different-Phenotype (%) [6]: 29% and 38%
Population Mitotic Cells (%) [6]: 65% and 47%
Population Normal (%) [6]: 91% and 90%
Population Pyknosed Nuclei (%) [6]: 8% and 10%
Population Tubulin-Different-Phenotype (%) [6]: 28% and 30%
Total Cell Count [6]: 619 and 424

CC(=O)O[C@H]1C(=O)[C@@]2(C)[C@H]([C@H](OC(=O)c3ccccc3)[C@]3(O)C[C@H](OC(=O)[C@H](O)[C@@H](NC(=O)c4ccccc4)c4ccccc4)C(C)=C1C3(C)C)[C@]1(OC(C)=O)CO[C@@H]1C[C@@H]2O [PACLITAXEL]
Population Apoptotic (%) [2]: 41% and 56%
Population Fragmented Nuclei (%) [2]: 7% and 5%
Population Healthy Nuclei (%) [2]: 74% and 64%
Population Hoechst High Intensity Objects (%) [2]: 16% and 14%
Population Membrane Permeable-Phenotype (%) [2]: 0%
Population Mitochondria Different-Phenotype (%) [2]: 79% and 84%
Population Mitotic Cells (%) [2]: 58% and 43%
Population Normal (%) [2]: 83% and 85%
Population Pyknosed Nuclei (%) [2]: 17% and 29%
Population Tubulin-Different-Phenotype (%) [2]: 11% and 16%
Population Apoptotic (%) [4]: 35% and 47%
Population Fragmented Nuclei (%) [4]: 10% and 8%
Population Healthy Nuclei (%) [4]: 70% and 73%
Population Hoechst High Intensity Objects (%) [4]: 16% and 15%
Population Membrane Permeable-Phenotype (%) [4]: 0%
Population Mitochondria Different-Phenotype (%) [4]: 72% and 82%
Population Mitotic Cells (%) [4]: 64% and 52%
Population Normal (%) [4]: 83% and 84%
Population Pyknosed Nuclei (%) [4]: 18% and 17%
Population Tubulin-Different-Phenotype (%) [4]: 8% and 16%
Population Apoptotic (%) [6]: 29% and 69%
Population Fragmented Nuclei (%) [6]: 15% and 10%
Population Healthy Nuclei (%) [6]: 68% and 70%
Population Hoechst High Intensity Objects (%) [6]: 11%
Population Membrane Permeable-Phenotype (%) [6]: 0%
Population Mitochondria Different-Phenotype (%) [6]: 64% and 70%
Population Mitotic Cells (%) [6]: 70% and 30%
Population Normal (%) [6]: 88%
Population Pyknosed Nuclei (%) [6]: 15% and 19%
Population Tubulin-Different-Phenotype (%) [6]: 2% and 11%

CCCN1CCC[C@@H]2Cc3n[nH]cc3C[C@H]21.Cl [QUINPIROLE HYDROCHLORIDE]
Population Apoptotic (%) [1]: 32% and 63%
Population Fragmented Nuclei (%) [1]: 6% and 4%
Population Healthy Nuclei (%) [1]: 84% and 82%
Population Hoechst High Intensity Objects (%) [1]: 6% and 3%
Population Membrane Permeable-Phenotype (%) [1]: 0%
Population Mitochondria Different-Phenotype (%) [1]: 37% and 67%
Population Mitotic Cells (%) [1]: 67% and 36%
Population Normal (%) [1]: 93% and 96%
Population Pyknosed Nuclei (%) [1]: 9% and 12%
Population Tubulin-Different-Phenotype (%) [1]: 22% and 26%
Total Cell Count [1]: 447 and 294
Population Apoptotic (%) [2]: 55% and 46%
Population Fragmented Nuclei (%) [2]: 11% and 5%
Population Healthy Nuclei (%) [2]: 72% and 78%
Population Hoechst High Intensity Objects (%) [2]: 9% and 5%
Population Membrane Permeable-Phenotype (%) [2]: 0%
Population Mitochondria Different-Phenotype (%) [2]: 53% and 69%
Population Mitotic Cells (%) [2]: 44% and 53%
Population Normal (%) [2]: 90% and 94%
Population Pyknosed Nuclei (%) [2]: 15% and 16%
Population Tubulin-Different-Phenotype (%) [2]: 40% and 26%
Total Cell Count [2]: 381 and 312
Population Apoptotic (%) [3]: 30% and 29%
Population Fragmented Nuclei (%) [3]: 12% and 8%
Population Healthy Nuclei (%) [3]: 79% and 81%
Population Hoechst High Intensity Objects (%) [3]: 3% and 2%
Population Membrane Permeable-Phenotype (%) [3]: 0%
Population Mitochondria Different-Phenotype (%) [3]: 17% and 37%
Population Mitotic Cells (%) [3]: 70%
Population Normal (%) [3]: 96% and 97%
Population Pyknosed Nuclei (%) [3]: 8% and 9%
Population Tubulin-Different-Phenotype (%) [3]: 14% and 16%
Total Cell Count [3]: 600 and 390
Population Apoptotic (%) [4]: 45% and 43%
Population Fragmented Nuclei (%) [4]: 10% and 7%
Population Healthy Nuclei (%) [4]: 77% and 78%
Population Hoechst High Intensity Objects (%) [4]: 4% and 2%
Population Membrane Permeable-Phenotype (%) [4]: 0%
Population Mitochondria Different-Phenotype (%) [4]: 38% and 43%
Population Mitotic Cells (%) [4]: 54% and 56%
Population Normal (%) [4]: 95% and 97%
Population Pyknosed Nuclei (%) [4]: 11% and 13%
Population Tubulin-Different-Phenotype (%) [4]: 27% and 13%
Total Cell Count [4]: 529 and 406
Population Apoptotic (%) [5]: 21% and 33%
Population Fragmented Nuclei (%) [5]: 16% and 11%
Population Healthy Nuclei (%) [5]: 76% and 84%
Population Hoechst High Intensity Objects (%) [5]: 1% and 2%
Population Membrane Permeable-Phenotype (%) [5]: 1%
Population Mitochondria Different-Phenotype (%) [5]: 9% and 19%
Population Mitotic Cells (%) [5]: 78% and 66%
Population Normal (%) [5]: 98%
Population Pyknosed Nuclei (%) [5]: 6% and 4%
Population Tubulin-Different-Phenotype (%) [5]: 10% and 8%
Total Cell Count [5]: 1105 and 649
Population Apoptotic (%) [6]: 40% and 33%
Population Fragmented Nuclei (%) [6]: 15% and 13%
Population Healthy Nuclei (%) [6]: 78% and 80%
Population Hoechst High Intensity Objects (%) [6]: 2% and 1%
Population Membrane Permeable-Phenotype (%) [6]: 1% and 0%
Population Mitochondria Different-Phenotype (%) [6]: 23% and 28%
Population Mitotic Cells (%) [6]: 59% and 66%
Population Normal (%) [6]: 97% and 98%
Population Pyknosed Nuclei (%) [6]: 6%
Population Tubulin-Different-Phenotype (%) [6]: 15% and 13%
Total Cell Count [6]: 772 and 654
